Screening data deposited in PubChem BioAssay by Sanford-Burnham Center for Chemical Genomics.
Only some compounds are listed: those with a hit (about 1.5% of all), similar ones and a draw of the others.
C8 TRAIL sens = viability loss with TRAIL in NB7+C8 cells, primary screen, TRAIL sensitizer project, cell-based, ATPlite luminescence. inhibition (viability loss, TRAIL sensitization), % at 10 µM. 360,000 compounds, 1% hits. AID 624354, 2012;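 active = compounds causing at least 50% loss of cell viability in the single-dose screen, relative to plate controls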
FLuc stim CS = FLuc activators, initial screening, artefact control for FLuc-dependent activation tests, biochemical, ATPlite luminescence; activation factor at 10 µM; 200,000 tested, under 10 active; ATPlite luciferase biochemical, 10 min; 0 = ATP-free wells, 1 = DMSO control;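 active = luciferase activation factor, scaled between plate controls, of at least 2 with compound at 10 µM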
Target sequence (P08659 whole entry, looked up): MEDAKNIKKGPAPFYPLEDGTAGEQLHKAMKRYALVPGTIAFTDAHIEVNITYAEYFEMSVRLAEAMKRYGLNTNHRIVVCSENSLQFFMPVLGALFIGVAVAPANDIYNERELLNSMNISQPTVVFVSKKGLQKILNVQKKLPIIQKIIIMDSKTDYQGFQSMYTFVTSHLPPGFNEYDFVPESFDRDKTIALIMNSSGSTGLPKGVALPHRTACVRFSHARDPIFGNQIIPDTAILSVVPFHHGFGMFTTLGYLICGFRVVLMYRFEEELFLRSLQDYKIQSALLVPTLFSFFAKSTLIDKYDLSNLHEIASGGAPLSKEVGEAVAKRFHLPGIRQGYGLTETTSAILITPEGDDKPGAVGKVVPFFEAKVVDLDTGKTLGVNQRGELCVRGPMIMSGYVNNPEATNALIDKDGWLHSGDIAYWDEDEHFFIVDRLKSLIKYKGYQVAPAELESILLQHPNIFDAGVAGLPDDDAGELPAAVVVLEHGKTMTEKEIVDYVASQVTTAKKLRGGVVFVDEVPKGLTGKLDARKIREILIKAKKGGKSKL
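test system = cell-free luciferase reagent | medium = PBS as buffer for the ATP substrate | dosing = test compounds dosed from 2 mM stocks in 100% DMSO | incubation = 10 min at ambient temperature | detection = luminescence measurement of luciferase light output | benchmarks = low control with PBS replacing ATP, high control enzyme plus ATP without compound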
FLuc inhib CS = firefly luciferase enzyme inhibitors, primary screen, artefact control for luciferase-based inhibitor screens, biochemical, luminescence, ATPLite | Luciferin 4-monooxygenase (Photinus pyralis), P08659 | 10 min | inhibition, % at 10 µM | 200,000 compounds, 1.5% hits;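 active = inhibition above about 50% when tested at 10 µM, limit read from the data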
PPC-1+TRAIL kill = compounds killing PPC-1 cancer cells with TRAIL present, primary screen, TRAIL potentiator project, ATPLite luminescence, uHTS; AID 1443, 2008; 220,000 compounds, 0.41% hits; cell killing (% activity), % at 4 µM or 5 µM; PPC-1 cells + TRAIL, ATPLite viability luminescence;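 active = cell killing above 50% in the first pass at 4 µM, then a duplicate retest at 5 µM averaging 50% or more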;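 also: plate controls were cells with TRAIL plus DMSO for no effect and medium-only wells lacking cells for full effect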
An asterisk follows results filed as active.

COn1c(SCc2cccc(Cl)c2)nc2ccccc2c1=O was read as C8 TRAIL sens 56*, FLuc stim CS 1.1, FLuc inhib CS -6 and PPC-1+TRAIL kill 11.
For COCCn1c(C)cc(C(=O)COC(=O)c2ccc(Cl)c(S(N)(=O)=O)c2)c1C the results were C8 TRAIL sens 62*.
Screening Cc1ccc(C2CC(c3cccs3)=NN2C(=O)CCl)cc1 (centres undefined) returned C8 TRAIL sens 77*.
For Cc1oc(-c2cccc(Cl)c2)nc1CN1CCC(C(=O)NCCCN2CCCC2=O)CC1 the results were C8 TRAIL sens 4, FLuc stim CS 1.1, FLuc inhib CS -12 and PPC-1+TRAIL kill -6.
O=c1c2ccccc2oc2cc(C#CC3(O)CCCCC3)ccc12 was read as C8 TRAIL sens 79*.
Cc1c(-c2ccc(Br)cc2)nc2ccccn12 was read as C8 TRAIL sens 16, FLuc stim CS 0.5, FLuc inhib CS 46 and PPC-1+TRAIL kill 20.
Screening Nc1c(Cl)ncnc1N/N=C/c1ccc2ccccc2n1 returned C8 TRAIL sens 43, FLuc stim CS 0.3, FLuc inhib CS 72* and PPC-1+TRAIL kill 62*.
For CC(C)(C)C(=O)Nc1ccc(-c2nc3ccccc3c(=O)o2)cc1 the results were C8 TRAIL sens 59*, FLuc stim CS 0, FLuc inhib CS 96* and PPC-1+TRAIL kill 41.
Screening CCc1ccc(-c2cc3c(=O)n(CC(=O)NCCCN4CCN(C)CC4)ncn3n2)cc1 returned C8 TRAIL sens 59*.
`CCc1ccc(N=C2N=C(N)c3ccccc32)cc1` gave C8 TRAIL sens 38, FLuc stim CS 0.1, FLuc inhib CS 92* and PPC-1+TRAIL kill 26.
Screening Cc1ccc(S(=O)(=O)/N=C2\C=C(Nc3ccc(O)cc3)C(=O)c3ccccc32)cc1 returned C8 TRAIL sens 93*.
For COc1ccc2[nH]c3c(c2c1)CNCC3 the results were C8 TRAIL sens 16.
Screening COc1ccc2nc(/N=C\N(C)C)sc2c1 returned C8 TRAIL sens -11, FLuc stim CS 0.8, FLuc inhib CS 16 and PPC-1+TRAIL kill 12.
CC1=CN2C(=N)/C(=C/c3ccc(C)o3)C(=O)N=C2S1 was read as C8 TRAIL sens 54*, FLuc stim CS 0.2, FLuc inhib CS 80* and PPC-1+TRAIL kill 26.
For Cc1ccc(S(=O)(=O)NN=Cc2ccc(N3CCOCC3)cc2)cc1[N+](=O)[O-] the results were C8 TRAIL sens 9.
N/C(=N\OC(=O)c1ccc(Cl)cc1Cl)c1ccc(Cl)cc1 was read as C8 TRAIL sens 87*, FLuc stim CS 0.5, FLuc inhib CS 54* and PPC-1+TRAIL kill 18.
Screening Cc1ccc(C#N)c(SCc2nnc(-c3ccc(Cl)cc3)o2)n1 returned C8 TRAIL sens 82*, FLuc stim CS 0.4, FLuc inhib CS 60* and PPC-1+TRAIL kill 64*.
Cn1c(=O)[nH]c(=O)c2c1nc([N+](=O)[O-])n2Cc1ccccc1 was read as C8 TRAIL sens 85* and PPC-1+TRAIL kill 31.
`O=C(CC1CS(=O)(=O)CC1CC(=O)Nc1ccc2c(c1)OCCO2)Nc1ccc2c(c1)OCCO2` (centres undefined) gave C8 TRAIL sens 10, FLuc stim CS 0.9, FLuc inhib CS 13 and PPC-1+TRAIL kill 19.
Screening Cc1ccc(-c2cc3ccccc3nc2N2CCCC2)cc1 returned C8 TRAIL sens -12, FLuc stim CS 1, FLuc inhib CS -5 and PPC-1+TRAIL kill 4.
`CCn1cc(C(=O)NCC(OC)OC)c(=O)c2cc(S(=O)(=O)N3CCCC3)ccc21` gave C8 TRAIL sens 14.
Cc1ccc2nc(-c3ccc(NC(=O)CN(c4ccccc4C)S(C)(=O)=O)cc3)sc2c1 was read as C8 TRAIL sens 43*, FLuc stim CS 0.6, FLuc inhib CS 37 and PPC-1+TRAIL kill 13.
For O=C(NC1CCCCCCC1)c1cc(F)c(F)cc1Cl the results were C8 TRAIL sens 5, FLuc stim CS 1, FLuc inhib CS 3 and PPC-1+TRAIL kill 21.
For CCOC(=O)c1cc([N+](=O)[O-])cc([N+](=O)[O-])c1Sc1ncnc2nc[nH]c12 the results were C8 TRAIL sens 67*.
`CCc1ccc2oc(-c3ccc(OC)cc3)cc(=Nc3cccc(C(=O)O)c3)c2c1` gave C8 TRAIL sens 17, FLuc stim CS 0.5, FLuc inhib CS 51* and PPC-1+TRAIL kill 49.
Screening COc1ccc(OC)c(/C=N/NC(=O)c2[nH]ncc2Br)c1 returned C8 TRAIL sens -9 and PPC-1+TRAIL kill 10.
COc1ccc(CCNC(=O)c2cc(S(=O)(=O)N3CCC4(CC3)OCCO4)ccc2F)cc1OC was read as C8 TRAIL sens 2, FLuc stim CS 1.1, FLuc inhib CS -6 and PPC-1+TRAIL kill 2.
`CCC(C)c1ccc(NC(=O)c2cccs2)cc1` (centres undefined) gave C8 TRAIL sens 60*, FLuc stim CS 0.3, FLuc inhib CS 75* and PPC-1+TRAIL kill 25.
N/C(=N\OC(=O)/C=C/c1ccccc1)c1cccnc1 was read as C8 TRAIL sens -4, FLuc stim CS 0.2, FLuc inhib CS 81* and PPC-1+TRAIL kill 48.
`COc1ccc(NC(=O)NC(=O)c2ccccc2)cc1` gave C8 TRAIL sens 1.
`C/C(=N\NC(=O)c1ccncc1)c1cccc(NC(=O)c2ccc(C(C)(C)C)cc2)c1` gave C8 TRAIL sens 80*.
COc1cc(/C=N/NC(=O)c2cc(-c3cccn3C)n[nH]2)cc(OC)c1OC was read as C8 TRAIL sens 21, FLuc stim CS 1, FLuc inhib CS -1 and PPC-1+TRAIL kill -13.
Screening CCCCNc1nc(N)nc(-c2cc(Cl)ccc2O)n1 returned C8 TRAIL sens 29, FLuc stim CS 0.8, FLuc inhib CS 21 and PPC-1+TRAIL kill 12.
For Cc1ccc(N=Cc2c(C)[nH]n(-c3nc4ccccc4[nH]3)c2=O)cc1 the results were C8 TRAIL sens 89*, FLuc stim CS 0.2, FLuc inhib CS 79* and PPC-1+TRAIL kill 79*.
For COc1ccc(/C=C(\C#N)C(=O)Nc2cccnc2)cc1 the results were C8 TRAIL sens -9, FLuc stim CS 0.9, FLuc inhib CS 6 and PPC-1+TRAIL kill 21.
Screening Cc1cccc(C2=N/C(=C\c3cccs3)C(=O)O2)c1 returned C8 TRAIL sens -3, FLuc stim CS 0.3, FLuc inhib CS 65* and PPC-1+TRAIL kill 18.
O=C(Nc1ccc(N2CCCCCC2)cc1)c1ccccc1Cl was read as C8 TRAIL sens -25, FLuc stim CS 0.9, FLuc inhib CS 8 and PPC-1+TRAIL kill 16.
